Test results from publication PMC7101055 (ACS Chemical Neuroscience, 2020).
“Also recorded” adds a separate entry of the source. Read-outs that look alike come from different tables or passages of the source. Values belong to the compound of their own block, whether it stands above or below them.

Key:
[1] = UV-vis spectra in KMOPS buffer pH 7.2; format: physicochemical; conditions: for ε365 / ε405: 0.1 mM in KMOPS buffer; for ε365: 365 nm; for ε405: 405 nm; for λmax: 0.1 mM solution in KMOPS buffer
[2] = 1PE photolysis at 365 and 405 nm; format: physicochemical; conditions: for Φu(365) quantum yield of photolysis / sensitivity (ε365Φu): 365 nm; for Φu(365) quantum yield of photolysis / Φu(405) quantum yield of photolysis: 0.1 mM in KMOPS buffer; for Φu(365) quantum yield of photolysis / sensitivity (ε365Φu) / Φu(405) quantum yield of photolysis / sensitivity (ε405Φu): pH 7.2; for sensitivity (ε365Φu) / sensitivity (ε405Φu): KMOPS buffer; for Φu(405) quantum yield of photolysis / sensitivity (ε405Φu): 405 nm; for yield of DA or sulpiride released (365 nm): photolysis at 365 nm; for yield of DA or sulpiride released (365 nm) / yield of DA or sulpiride released (405 nm): measured by HPLC, KMOPS pH 7.2; for yield of DA or sulpiride released (405 nm): photolysis at 405 nm
How it was run: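 Test compound at 0.1 mM in KMOPS buffer (100 mM KCl, 10 mM MOPS, adjusted to pH 7.2 with KOH), irradiated with one-photon light. Released dopamine quantified by HPLC to give chemical yield.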

2-photon excitation = format: physicochemical; conditions: excitation at 740 nm, KMOPS buffer pH 7.2
How it was run: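 Two-photon uncaging of test compound in KMOPS buffer (100 mM KCl and 10 mM MOPS, brought to pH 7.2 with KOH), with excitation at 740 nm.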

[3] = Spontaneous hydrolysis in the dark, buffer, by HPLC; format: physicochemical; conditions: 100-μM solution in KMOPS buffer pH 7.2, HPLC
[4] = target: T1, D2 receptors on substantia nigra dopamine neurons (Mus musculus, UniProt P61168); format: cell-based
T1 sequence (P61168 whole entry): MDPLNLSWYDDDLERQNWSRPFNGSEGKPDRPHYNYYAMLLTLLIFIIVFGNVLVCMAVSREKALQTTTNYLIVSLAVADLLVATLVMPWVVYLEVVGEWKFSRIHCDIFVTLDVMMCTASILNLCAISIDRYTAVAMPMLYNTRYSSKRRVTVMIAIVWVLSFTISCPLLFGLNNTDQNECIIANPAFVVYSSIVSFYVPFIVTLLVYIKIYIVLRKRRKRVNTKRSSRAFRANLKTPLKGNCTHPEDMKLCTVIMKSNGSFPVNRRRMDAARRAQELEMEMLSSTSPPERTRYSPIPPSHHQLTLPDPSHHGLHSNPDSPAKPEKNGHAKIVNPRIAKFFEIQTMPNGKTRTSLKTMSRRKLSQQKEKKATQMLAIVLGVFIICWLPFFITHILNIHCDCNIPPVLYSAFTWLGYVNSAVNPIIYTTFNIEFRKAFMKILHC

[5] = target: T1, D2 receptors on substantia nigra dopamine neurons; format: cell-based; conditions: CyHQ-sulpiride 5 μM, 1 s flash; quinpirole 300 nM or dopamine 1 μM
D2 receptor = conditions: cited from earlier work
human D2 receptors = conditions: cited from earlier work
rat D2 receptors = conditions: cited from earlier work
[6] = pH 7.2; cited from earlier work

rise time of current from 10 to 90% of the peak ([4]; iontophoretically applied dopamine (1 M, 10 ms 100 nA pulse)): 270 ms | rise time of current from 10 to 90% of the peak ([4]; synaptically released dopamine (IPSC, single stimulation)): 141 ms | time constant of decay τ of D2 current after CyHQ-sulpiride photolysis [5]: 307 ms
Compound: NCCc1ccc(O)c(O)c1 [dopamine]
koff (D2 receptor): 1.69 min^–1

effect on CyHQ-O-DA flash response ([4]; sulpiride 500 nM, CyHQ-O-DA 150 μM): all response was blocked | reversal of the dark current produced by CyHQ-O-DA ([4]; sulpiride 1 μM, CyHQ-O-DA 1 mM in the dark): unable to fully reverse the effect
Compound: CCN1CCCC1CNC(=O)c1cc(S(N)(=O)=O)ccc1OC (stereo not drawn) [sulpiride]
Ki (human D2 receptors): 9.4 nM | Ki (rat D2 receptors): 6.9 nM

The remaining lines, values behind:

Compound: (8-Cyano-7-hydroxyquinolin-2-yl)methyl(3,4-dihydroxyphenethyl)carbamate [CyHQ-N-DA]
ε365 [1]: 6700 M^–1 cm^–1 | ε405 [1]: 251 M^–1 cm^–1 | λmax [1]: 364 nm | Φu(365) quantum yield of photolysis [2]: 0.19 | sensitivity (ε365Φu) [2]: 1283 | Φu(405) quantum yield of photolysis [2]: 0.20 | sensitivity (ε405Φu) [2]: 50 | yield of DA or sulpiride released (365 nm) [2]: 60% | yield of DA or sulpiride released (405 nm) [2]: 49% | δu 2-photon uncaging action cross-section (2-photon excitation): did not photolyze through 2PE; also recorded: n.p. ^c | dark stability: no spontaneous hydrolysis in the dark observed within the time given [3]: 24 h

Compound: N#Cc1c(O)ccc2ccc(COc3ccc(CCN)cc3OCc3ccc4ccc(O)c(C#N)c4n3)nc12 [(CyHQ)2-O,O-DA, 2,2′-(((4-(2-Aminoethyl)-1,2-phenylene)bis(oxy))bis(methylene))bis(7-hydroxyquinoline-8-carbonitrile)]
ε365 [1]: 5480 M^–1 cm^–1 | ε405 [1]: 324 M^–1 cm^–1 | λmax [1]: 364 nm | Φu(365) quantum yield of photolysis [2]: 0.19 | sensitivity (ε365Φu) [2]: 1044 | Φu(405) quantum yield of photolysis [2]: 0.19 | sensitivity (ε405Φu) [2]: 61 | yield of DA or sulpiride released (365 nm) [2]: 16% | yield of DA or sulpiride released (405 nm) [2]: 15% | chemical yield of dopamine ([2]; range over 365 and 405 nm photolysis): 15–16% | photochemical quantum yield ([2]; wavelength not stated in the sentence (1PE)): 0.19 | δu 2-photon uncaging action cross-section (2-photon excitation): 0.12 GM | dark stability: no spontaneous hydrolysis in the dark observed within the time given [3]: 100 h

Compound: COc1cc(C(Oc2ccc(CNC(=O)CCCC/C=C/C(C)C)cc2OC)C(=O)O)c([N+](=O)[O-])cc1OC (stereo not drawn)
decomposition in the dark in 24 h [6]: 1.7%
